Measurements from publication PMC7017397 (ACS Omega, 2020).

Tests used:
[1] = Spinal cord pharmacokinetics after a single 1 mg/kg dose; format: in vivo, C57BL/6J mice; details: spinal cord
Method in brief: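 Anaesthetized (zolazepam/xylazine i.p.) male C57BL/6J mice, n = 4 per time point, were dosed 1 mg/kg by i.v., s.c., i.p. or gavage. At 2.5–90 min, after cardiac blood sampling, they were transcardially perfused with saline. Brain and spinal cord were homogenized in equal weight-volume water, spiked with internal standard, deproteinized 1:3 with cold acetonitrile and quantified by LC–MS/MS. Per-time-point means were fitted with a two-compartment model.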

[2] = Plasma pharmacokinetics after a single 1 mg/kg dose; format: in vivo, C57BL/6J mice; details: for AUC / MRT last / k el: C57BL/6J, mouse, 1 mg/kg
Method in brief: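 Male C57BL/6J mice (10–12 weeks; n = 4 per time point) under i.p. zolazepam 50 mg/kg plus xylazine 12 mg/kg received 1 mg/kg in 5% dextrose (37 °C) by tail-vein i.v., s.c., i.p. or gavage. Terminal cardiac-puncture blood was taken into EDTA at 2.5–90 min. Plasma was spiked with internal standard, acetonitrile-deproteinized and measured by LC–MS/MS. Mean levels were fitted two-compartmentally, with AUC by linear trapezoidal rule.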

With `CC(=O)N[C@@H](Cc1ccccc1)C(=O)N[C@H]1CCCNC(=O)[C@H](CCCNC(=N)N)NC(=O)[C@H](Cc2c[nH]c3ccccc23)NC(=O)[C@@H](CC2CCCCC2)NC(=O)[C@@H]2CCCN2C1=O` [PMX53, Ac-Phe-[Orn-Pro-dCha-Trp-Arg]] the “K12 (distribution rate constant)” value ([1]; i.p. 1 mg/kg single dose) was less than 0.01 h⁻¹, the “K21 (redistribution rate constant)” value ([1]; i.p. 1 mg/kg single dose) was 0.19 h⁻¹ and the “V1_F (apparent volume of central compartment)” value ([1]; i.p. 1 mg/kg single dose) was 0.35 μg/(ng/g). For the same compound, the “V2_F (apparent volume of peripheral compartment)” value ([1]; i.p. 1 mg/kg single dose) was <0.01 μg/(ng/g), the “Alpha (hybrid first-order rate constant, distribution phase)” value (shortened to “Alpha”) ([1]; i.v. 1 mg/kg single dose) was 26.36 h⁻¹ and the “Beta (hybrid first-order rate constant, elimination phase)” value (“Beta” for short) ([1]; i.v. 1 mg/kg single dose) was 0.27 h⁻¹. For the same compound, the “CLD2_F (apparent total clearance of the drug after administration)” value ([1]; i.v. 1 mg/kg single dose) was 30.58 ng/(min ng/g), the “CL_F (apparent total body clearance of the drug)” value ([1]; i.v. 1 mg/kg single dose) was 1.52 ng/(min ng/g) and the “K12 (distribution rate constant)” value ([1]; i.v. 1 mg/kg single dose) was 7.94 h⁻¹. The “K21 (redistribution rate constant)” value ([1]; i.v. 1 mg/kg single dose) was 18.30 h⁻¹, the “V1_F (apparent volume of central compartment)” value ([1]; i.v. 1 mg/kg single dose) was 0.23 μg/(ng/g) and the “V2_F (apparent volume of peripheral compartment)” value ([1]; i.v. 1 mg/kg single dose) was 0.10 μg/(ng/g). For the same compound, the “Vss (apparent volume of distribution at a steady state)” value ([1]; i.v. 1 mg/kg single dose) was 0.33 μg/(ng/g), the “Alpha” value ([1]; p.o. 1 mg/kg single dose) was 1.69 h⁻¹ and the “Beta” value ([1]; p.o. 1 mg/kg single dose) was 0.26 h⁻¹. The “CLD2_F (apparent total clearance of the drug after administration)” value ([1]; p.o. 1 mg/kg single dose) was 2.71 ng/(min ng/g), the “CL_F (apparent total body clearance of the drug)” value ([1]; p.o. 1 mg/kg single dose) was 2.33 ng/(min ng/g) and the “K01 (absorption rate constant)” value ([1]; p.o. 1 mg/kg single dose) was 11.20 h⁻¹. The “K12 (distribution rate constant)” value ([1]; p.o. 1 mg/kg single dose) was 0.51 h⁻¹, the “K21 (redistribution rate constant)” value ([1]; p.o. 1 mg/kg single dose) was 1.00 h⁻¹ and the “V1_F (apparent volume of central compartment)” value ([1]; p.o. 1 mg/kg single dose) was 0.32 μg/(ng/g). For the same compound, the “V2_F (apparent volume of peripheral compartment)” value ([1]; p.o. 1 mg/kg single dose) was 0.16 μg/(ng/g), the “Alpha” value ([1]; s.c. 1 mg/kg single dose) was 2.66 h⁻¹ and the “Beta” value ([1]; s.c. 1 mg/kg single dose) was 0.22 h⁻¹. The “CLD2_F (apparent total clearance of the drug after administration)” value ([1]; s.c. 1 mg/kg single dose) was 1.36 ng/(min ng/g), the “CL_F (apparent total body clearance of the drug)” value ([1]; s.c. 1 mg/kg single dose) was 3.68 ng/(min ng/g) and the “K01 (absorption rate constant)” value ([1]; s.c. 1 mg/kg single dose) was 2.70 h⁻¹. For the same compound, the “K12 (distribution rate constant)” value ([1]; s.c. 1 mg/kg single dose) was 0.69 h⁻¹, the “K21 (redistribution rate constant)” value ([1]; s.c. 1 mg/kg single dose) was 0.32 h⁻¹ and the “V1_F (apparent volume of central compartment)” value ([1]; s.c. 1 mg/kg single dose) was 0.12 μg/(ng/g). The “V2_F (apparent volume of peripheral compartment)” value ([1]; s.c. 1 mg/kg single dose) was 0.26 μg/(ng/g), the AUC ([2]; ip) was 1.8 µg·h/mL and the MRT last ([2]; ip) was 27.4 min. It also gave a k el ([2]; ip) of 0.00114 s⁻¹, an AUC ([2]; iv) of 2.51 µg·h/mL and an MRT last ([2]; iv) of 13.2 min. For the same compound, the k el ([2]; iv) was 0.00193 s⁻¹, the AUC ([2]; po) was 0.227 µg·h/mL and the MRT last ([2]; po) was 32.6 min. The k el ([2]; po) was 0.000711 s⁻¹, the AUC ([2]; sc) was 2.24 µg·h/mL and the MRT last ([2]; sc) was 38.8 min. For the same compound, the k el ([2]; sc) was 0.000592 s⁻¹, the “Alpha” value ([2]; i.p. 1 mg/kg single dose) was 0.07 min⁻¹ and the “Beta” value ([2]; i.p. 1 mg/kg single dose) was 0.03 min⁻¹. For the same compound, the “CLD2_F (apparent total clearance of the drug from plasma after administration)” value ([2]; i.p. 1 mg/kg single dose) was less than 0.01 µL/min, the “CL_F (apparent total body clearance of the drug from plasma)” value ([2]; i.p. 1 mg/kg single dose) was 0.16 µL/min and the “K01 (absorption rate constant)” value ([2]; i.p. 1 mg/kg single dose) was 4.29 h⁻¹. For the same compound, the “K12 (distribution rate constant)” value ([2]; i.p. 1 mg/kg single dose) was less than 0.001 h⁻¹, the “K21 (redistribution rate constant)” value ([2]; i.p. 1 mg/kg single dose) was 2.00 h⁻¹ and the “V1_F (apparent volume of central compartment)” value ([2]; i.p. 1 mg/kg single dose) was less than 0.01 mL. The “V2_F (apparent volume of peripheral compartment)” value ([2]; i.p. 1 mg/kg single dose) was less than 0.01 mL, the “Alpha” value ([2]; i.v. 1 mg/kg single dose) was 0.20 min⁻¹ and the “Beta” value ([2]; i.v. 1 mg/kg single dose) was 0.05 min⁻¹. For the same compound, the “CLD2_F (apparent total clearance of the drug from plasma after administration)” value ([2]; i.v. 1 mg/kg single dose) was 84.57 µL/min, the “CL_F (apparent total body clearance of the drug from plasma)” value ([2]; i.v. 1 mg/kg single dose) was 199.16 µL/min and the “K12 (distribution rate constant)” value ([2]; i.v. 1 mg/kg single dose) was 2.95 h⁻¹. The “K21 (redistribution rate constant)” value ([2]; i.v. 1 mg/kg single dose) was 4.85 h⁻¹, the “V1_F (apparent volume of central compartment)” value ([2]; i.v. 1 mg/kg single dose) was 1.72 mL and the “V2_F (apparent volume of peripheral compartment)” value ([2]; i.v. 1 mg/kg single dose) was 1.05 mL. For the same compound, the “Alpha” value ([2]; p.o. 1 mg/kg single dose) was 0.04 min⁻¹, the “Beta” value ([2]; p.o. 1 mg/kg single dose) was 0.04 min⁻¹ and the “CLD2_F (apparent total clearance of the drug from plasma after administration)” value ([2]; p.o. 1 mg/kg single dose) was less than 0.01 µL/min. For the same compound, the “CL_F (apparent total body clearance of the drug from plasma)” value ([2]; p.o. 1 mg/kg single dose) was 2.01 µL/min, the “K01 (absorption rate constant)” value ([2]; p.o. 1 mg/kg single dose) was 2.92 h⁻¹ and the “K12 (distribution rate constant)” value ([2]; p.o. 1 mg/kg single dose) was less than 0.001 h⁻¹. For the same compound, the “K21 (redistribution rate constant)” value ([2]; p.o. 1 mg/kg single dose) was 2.58 h⁻¹, the “V1_F (apparent volume of central compartment)” value ([2]; p.o. 1 mg/kg single dose) was 0.05 mL and the “V2_F (apparent volume of peripheral compartment)” value ([2]; p.o. 1 mg/kg single dose) was less than 0.01 mL. The “Alpha” value ([2]; s.c. 1 mg/kg single dose) was 0.04 min⁻¹, the “Beta” value ([2]; s.c. 1 mg/kg single dose) was 0.04 min⁻¹ and the “CLD2_F (apparent total clearance of the drug from plasma after administration)” value ([2]; s.c. 1 mg/kg single dose) was less than 0.01 µL/min. The “CL_F (apparent total body clearance of the drug from plasma)” value ([2]; s.c. 1 mg/kg single dose) was 0.11 µL/min, the “K01 (absorption rate constant)” value ([2]; s.c. 1 mg/kg single dose) was 2.28 h⁻¹ and the “K12 (distribution rate constant)” value ([2]; s.c. 1 mg/kg single dose) was less than 0.001 h⁻¹. The “K21 (redistribution rate constant)” value ([2]; s.c. 1 mg/kg single dose) was 2.14 h⁻¹, the “V1_F (apparent volume of central compartment)” value ([2]; s.c. 1 mg/kg single dose) was less than 0.01 mL and the “V2_F (apparent volume of peripheral compartment)” value ([2]; s.c. 1 mg/kg single dose) was less than 0.01 mL.
